Activity calls are given as the source filed them. No cut-off for these calls is given here.
Experiments:
[1] = target: Sodium-dependent dopamine transporter (Homo sapiens, UniProt Q01959); experiment: Displacement of [125I]RTI-55 from human DAT expressed in HEK293 cells; format: cell-based
Procedure, shortened: (§1)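 Nonspecific binding was defined with 5 μM mazindol. Ki was determined under standard conditions and reported as mean ± SEM of replicate assays. A value >10000 nM means less than 30% radioligand displacement at that concentration.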

[2] = target: Mu-type opioid receptor (Homo sapiens) (UniProt P35372); experiment: Displacement of radioligand from opioid mu receptor assessed as 50% receptor inhibition at 10^-7 M
Sequence of Mu-type opioid receptor (Homo sapiens) (P35372 whole entry): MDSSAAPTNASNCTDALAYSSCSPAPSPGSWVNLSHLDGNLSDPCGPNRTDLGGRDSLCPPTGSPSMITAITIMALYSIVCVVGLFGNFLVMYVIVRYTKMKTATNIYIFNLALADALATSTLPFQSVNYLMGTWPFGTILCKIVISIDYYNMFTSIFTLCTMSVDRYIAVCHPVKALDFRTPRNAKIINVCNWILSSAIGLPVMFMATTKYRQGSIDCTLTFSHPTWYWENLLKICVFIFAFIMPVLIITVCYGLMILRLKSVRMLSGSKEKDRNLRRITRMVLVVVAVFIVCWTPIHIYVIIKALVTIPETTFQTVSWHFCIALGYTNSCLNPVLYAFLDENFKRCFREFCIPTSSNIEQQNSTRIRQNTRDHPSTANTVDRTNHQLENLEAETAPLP
Procedure, shortened: (§2)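 Part of a contracted (NovaScreen) panel of 64 radioligand/enzyme assays, with the test compound run at 10⁻⁵ M and 10⁻⁷ M. Each assay was scored by whether radioligand displacement exceeded 50% at each concentration.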

[3] = target: D(3) dopamine receptor (Homo sapiens, UniProt P35462); experiment: Displacement of [3H]YM-09151-2 from human D3 receptor expressed in CHO cells; format: cell-based
Sequence of D(3) dopamine receptor (P35462 whole entry): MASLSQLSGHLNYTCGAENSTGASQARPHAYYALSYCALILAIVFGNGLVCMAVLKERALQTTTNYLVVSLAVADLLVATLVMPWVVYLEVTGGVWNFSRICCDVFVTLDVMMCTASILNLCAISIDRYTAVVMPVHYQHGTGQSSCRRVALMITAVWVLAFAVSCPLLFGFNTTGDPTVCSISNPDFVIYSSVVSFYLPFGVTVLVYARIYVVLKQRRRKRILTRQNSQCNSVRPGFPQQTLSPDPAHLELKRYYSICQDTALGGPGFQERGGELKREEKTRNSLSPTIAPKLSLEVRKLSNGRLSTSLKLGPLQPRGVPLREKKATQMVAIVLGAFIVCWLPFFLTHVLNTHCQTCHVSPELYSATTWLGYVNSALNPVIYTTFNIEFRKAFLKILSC
Procedure, shortened: (§3)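 CHOp-D2 or CHOp-D3 cells were labelled with 0.2–0.5 nM [3H]YM-09151-2, and nonspecific binding was set with 1 μM chlorpromazine. Ki was from standard competition conditions, as mean ± SEM of replicate assays.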

[4] = target: Histamine H1 receptor (Homo sapiens) (UniProt P35367); experiment: Displacement of radioligand from histamine H1 receptor assessed as 50% receptor inhibition at 10^-7 M; procedure, shortened: as §2
Sequence of Histamine H1 receptor (Homo sapiens) (P35367 whole entry): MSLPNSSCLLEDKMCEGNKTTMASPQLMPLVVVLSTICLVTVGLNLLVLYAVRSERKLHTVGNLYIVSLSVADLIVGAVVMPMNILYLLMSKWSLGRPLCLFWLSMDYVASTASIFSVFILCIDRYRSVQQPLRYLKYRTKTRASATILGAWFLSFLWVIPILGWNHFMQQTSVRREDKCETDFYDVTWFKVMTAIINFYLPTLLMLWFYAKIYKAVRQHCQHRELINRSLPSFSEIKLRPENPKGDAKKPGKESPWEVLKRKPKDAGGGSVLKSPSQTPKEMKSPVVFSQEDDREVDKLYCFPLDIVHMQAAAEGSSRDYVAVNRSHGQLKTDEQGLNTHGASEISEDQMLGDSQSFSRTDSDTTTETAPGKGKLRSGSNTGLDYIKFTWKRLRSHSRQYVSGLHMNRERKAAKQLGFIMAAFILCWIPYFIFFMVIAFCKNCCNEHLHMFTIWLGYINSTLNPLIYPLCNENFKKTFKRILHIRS

[5] = Displacement of radioligand from sodium channel site 2 assessed as 50% receptor inhibition at 10^-5 M; procedure, shortened: as §2
[6] = target: Cannabinoid receptor 2 (Homo sapiens) (UniProt P34972); experiment: Displacement of radioligand from cannabinoid CB2 receptor assessed as 50% receptor inhibition at 10^-7 M; procedure, shortened: as §2
Sequence of Cannabinoid receptor 2 (Homo sapiens) (P34972 whole entry): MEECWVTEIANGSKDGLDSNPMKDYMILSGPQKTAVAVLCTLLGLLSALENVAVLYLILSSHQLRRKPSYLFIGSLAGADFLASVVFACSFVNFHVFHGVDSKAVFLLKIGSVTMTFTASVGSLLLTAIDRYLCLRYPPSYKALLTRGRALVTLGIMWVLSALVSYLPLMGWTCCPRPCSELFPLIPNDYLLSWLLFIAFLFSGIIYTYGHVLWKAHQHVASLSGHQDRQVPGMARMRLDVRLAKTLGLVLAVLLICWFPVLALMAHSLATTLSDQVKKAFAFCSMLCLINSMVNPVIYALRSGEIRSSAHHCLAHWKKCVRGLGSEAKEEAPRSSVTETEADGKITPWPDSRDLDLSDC

[7] = Displacement of radioligand from muscarinic receptor assessed as 50% receptor inhibition at 10^-7 M; procedure, shortened: as §2
[8] = Displacement of radioligand from adrenergic alpha1 receptor assessed as 50% receptor inhibition at 10^-5 M; procedure, shortened: as §2
[9] = target: Cannabinoid receptor 2 (Homo sapiens) (UniProt P34972); experiment: Displacement of radioligand from cannabinoid CB2 receptor assessed as 50% receptor inhibition at 10^-5 M; procedure, shortened: as §2
[10] = Displacement of radioligand from adrenergic alpha2 receptor assessed as 50% receptor inhibition at 10^-5 M; procedure, shortened: as §2
[11] = Displacement of radioligand from sodium channel site 2 assessed as 50% receptor inhibition at 10^-7 M; procedure, shortened: as §2
[12] = target: Cannabinoid receptor 1 (Homo sapiens) (UniProt P21554); experiment: Displacement of radioligand from cannabinoid CB1 receptor assessed as 50% receptor inhibition at 10^-5 M; procedure, shortened: as §2
Sequence of Cannabinoid receptor 1 (Homo sapiens) (P21554 whole entry): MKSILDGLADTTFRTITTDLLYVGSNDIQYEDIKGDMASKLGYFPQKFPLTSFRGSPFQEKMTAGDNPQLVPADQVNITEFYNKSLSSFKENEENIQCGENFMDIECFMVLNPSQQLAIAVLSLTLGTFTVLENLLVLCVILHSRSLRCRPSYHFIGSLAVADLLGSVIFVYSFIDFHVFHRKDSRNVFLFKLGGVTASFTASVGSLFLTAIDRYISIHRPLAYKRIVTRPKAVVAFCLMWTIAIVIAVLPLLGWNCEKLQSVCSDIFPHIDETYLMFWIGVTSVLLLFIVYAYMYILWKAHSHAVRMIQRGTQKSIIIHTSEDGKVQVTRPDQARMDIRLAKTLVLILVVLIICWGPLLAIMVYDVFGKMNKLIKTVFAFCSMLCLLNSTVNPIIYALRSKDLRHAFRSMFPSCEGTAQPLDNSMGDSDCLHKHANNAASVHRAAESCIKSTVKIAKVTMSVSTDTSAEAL

[13] = target: T1, Substance-K receptor (Homo sapiens) (UniProt P21452); experiment: Displacement of radioligand from neurokinin NK2 receptor assessed as 50% receptor inhibition at 10^-7 M; procedure, shortened: as §2
T1 sequence (whole entry): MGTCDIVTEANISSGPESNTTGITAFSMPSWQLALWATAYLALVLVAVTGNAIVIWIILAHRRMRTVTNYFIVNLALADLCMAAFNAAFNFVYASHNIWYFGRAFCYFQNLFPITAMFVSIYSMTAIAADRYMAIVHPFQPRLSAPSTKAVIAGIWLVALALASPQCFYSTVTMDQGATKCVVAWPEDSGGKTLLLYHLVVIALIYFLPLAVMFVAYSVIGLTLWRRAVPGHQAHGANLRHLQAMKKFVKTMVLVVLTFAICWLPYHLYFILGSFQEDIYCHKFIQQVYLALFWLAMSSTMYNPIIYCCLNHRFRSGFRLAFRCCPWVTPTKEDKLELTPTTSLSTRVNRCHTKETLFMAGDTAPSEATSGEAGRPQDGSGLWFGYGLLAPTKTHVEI

[14] = target: T2, Muscarinic acetylcholine receptor M1 (Homo sapiens) (UniProt P11229); experiment: Displacement of radioligand from muscarinic M1 receptor assessed as 50% receptor inhibition at 10^-7 M; procedure, shortened: as §2
T2 sequence (whole entry): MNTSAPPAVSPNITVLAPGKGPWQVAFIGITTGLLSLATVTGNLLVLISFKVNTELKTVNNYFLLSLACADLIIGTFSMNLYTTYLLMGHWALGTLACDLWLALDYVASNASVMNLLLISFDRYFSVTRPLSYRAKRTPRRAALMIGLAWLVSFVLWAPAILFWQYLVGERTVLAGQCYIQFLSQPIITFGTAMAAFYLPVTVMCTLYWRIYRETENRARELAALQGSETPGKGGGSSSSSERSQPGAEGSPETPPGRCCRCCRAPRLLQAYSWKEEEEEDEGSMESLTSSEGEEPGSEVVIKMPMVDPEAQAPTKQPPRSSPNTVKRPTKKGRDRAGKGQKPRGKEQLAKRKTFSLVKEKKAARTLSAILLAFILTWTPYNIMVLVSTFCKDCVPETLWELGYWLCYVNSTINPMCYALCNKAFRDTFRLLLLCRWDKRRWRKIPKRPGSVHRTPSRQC

[15] = target: D(2) dopamine receptor (Homo sapiens, UniProt P14416); experiment: Displacement of [3H]YM-09151-2 from human D2 receptor expressed in CHO cells; format: cell-based; procedure, shortened: as §3
Sequence of D(2) dopamine receptor (P14416 whole entry): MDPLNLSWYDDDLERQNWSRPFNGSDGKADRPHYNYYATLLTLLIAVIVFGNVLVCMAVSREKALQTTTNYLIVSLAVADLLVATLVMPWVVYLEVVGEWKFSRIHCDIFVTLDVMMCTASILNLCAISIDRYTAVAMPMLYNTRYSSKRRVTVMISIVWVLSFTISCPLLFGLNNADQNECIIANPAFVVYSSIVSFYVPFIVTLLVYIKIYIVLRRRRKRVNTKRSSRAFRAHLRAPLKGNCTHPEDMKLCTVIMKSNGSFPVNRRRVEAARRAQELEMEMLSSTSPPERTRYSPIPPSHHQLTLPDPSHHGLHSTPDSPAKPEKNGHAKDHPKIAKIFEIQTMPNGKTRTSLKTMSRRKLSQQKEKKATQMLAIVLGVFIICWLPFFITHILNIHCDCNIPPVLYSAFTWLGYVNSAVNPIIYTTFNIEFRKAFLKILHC

[16] = target: Mu-type opioid receptor (Homo sapiens) (UniProt P35372); experiment: Displacement of radioligand from opioid mu receptor assessed as 50% receptor inhibition at 10^-5 M; procedure, shortened: as §2
[17] = target: 5-hydroxytryptamine receptor 2A (Homo sapiens, UniProt P28223); experiment: Displacement of […] from human 5HT2A receptor expressed in HEK cells; format: cell-based, HEK293
Sequence of 5-hydroxytryptamine receptor 2A (P28223 whole entry): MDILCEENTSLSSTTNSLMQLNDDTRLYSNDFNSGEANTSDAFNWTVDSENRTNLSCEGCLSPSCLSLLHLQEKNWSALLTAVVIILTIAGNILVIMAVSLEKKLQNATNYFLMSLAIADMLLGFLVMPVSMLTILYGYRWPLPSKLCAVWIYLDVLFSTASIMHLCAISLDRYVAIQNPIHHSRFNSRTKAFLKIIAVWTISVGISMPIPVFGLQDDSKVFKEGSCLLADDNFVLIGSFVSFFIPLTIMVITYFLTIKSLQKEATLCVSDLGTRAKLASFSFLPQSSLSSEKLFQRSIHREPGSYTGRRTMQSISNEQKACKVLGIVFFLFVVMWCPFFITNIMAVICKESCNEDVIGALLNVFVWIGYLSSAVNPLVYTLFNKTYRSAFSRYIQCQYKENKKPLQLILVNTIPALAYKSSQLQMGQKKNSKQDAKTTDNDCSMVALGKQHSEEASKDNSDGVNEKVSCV

[18] = Displacement of radioligand from dopamine D4.2 receptor assessed as 50% receptor inhibition at 10^-5 M; procedure, shortened: as §2
[19] = target: Histamine H1 receptor (Homo sapiens) (UniProt P35367); experiment: Displacement of radioligand from histamine H1 receptor assessed as 50% receptor inhibition at 10^-5 M; procedure, shortened: as §2
[20] = Displacement of radioligand from adrenergic beta1 receptor assessed as 50% receptor inhibition at 10^-5 M; procedure, shortened: as §2
[21] = Displacement of radioligand from adrenergic beta1 receptor assessed as 50% receptor inhibition at 10^-7 M; procedure, shortened: as §2
[22] = target: Sodium-dependent serotonin transporter (Homo sapiens, UniProt P31645); experiment: Displacement of [125I]RTI-55 from human SERT expressed in HEK293 cells; format: cell-based
Sequence of Sodium-dependent serotonin transporter (P31645 whole entry): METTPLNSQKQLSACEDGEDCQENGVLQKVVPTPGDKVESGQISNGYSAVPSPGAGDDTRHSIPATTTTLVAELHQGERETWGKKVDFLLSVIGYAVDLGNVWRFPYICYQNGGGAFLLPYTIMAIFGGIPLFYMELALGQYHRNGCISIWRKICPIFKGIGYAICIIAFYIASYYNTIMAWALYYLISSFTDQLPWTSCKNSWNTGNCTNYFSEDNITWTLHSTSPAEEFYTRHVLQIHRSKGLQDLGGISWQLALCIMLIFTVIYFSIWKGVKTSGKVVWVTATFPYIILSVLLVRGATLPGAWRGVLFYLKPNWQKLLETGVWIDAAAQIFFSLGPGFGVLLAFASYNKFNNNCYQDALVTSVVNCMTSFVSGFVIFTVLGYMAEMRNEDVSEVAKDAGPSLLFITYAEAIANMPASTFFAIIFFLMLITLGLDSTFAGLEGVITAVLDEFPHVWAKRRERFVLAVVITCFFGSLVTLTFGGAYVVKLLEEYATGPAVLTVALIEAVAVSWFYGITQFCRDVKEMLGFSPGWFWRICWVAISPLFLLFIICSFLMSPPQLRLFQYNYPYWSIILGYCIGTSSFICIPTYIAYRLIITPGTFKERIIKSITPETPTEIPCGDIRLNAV

[23] = target: T2, Muscarinic acetylcholine receptor M1 (Homo sapiens); experiment: Displacement of radioligand from muscarinic M1 receptor assessed as 50% receptor inhibition at 10^-5 M; procedure, shortened: as §2
[24] = target: Sodium-dependent noradrenaline transporter (Homo sapiens, UniProt P23975); experiment: Displacement of [125I]RTI-55 from human NET expressed in HEK293 cells; format: cell-based; procedure, shortened: as §1
Sequence of Sodium-dependent noradrenaline transporter (P23975 whole entry): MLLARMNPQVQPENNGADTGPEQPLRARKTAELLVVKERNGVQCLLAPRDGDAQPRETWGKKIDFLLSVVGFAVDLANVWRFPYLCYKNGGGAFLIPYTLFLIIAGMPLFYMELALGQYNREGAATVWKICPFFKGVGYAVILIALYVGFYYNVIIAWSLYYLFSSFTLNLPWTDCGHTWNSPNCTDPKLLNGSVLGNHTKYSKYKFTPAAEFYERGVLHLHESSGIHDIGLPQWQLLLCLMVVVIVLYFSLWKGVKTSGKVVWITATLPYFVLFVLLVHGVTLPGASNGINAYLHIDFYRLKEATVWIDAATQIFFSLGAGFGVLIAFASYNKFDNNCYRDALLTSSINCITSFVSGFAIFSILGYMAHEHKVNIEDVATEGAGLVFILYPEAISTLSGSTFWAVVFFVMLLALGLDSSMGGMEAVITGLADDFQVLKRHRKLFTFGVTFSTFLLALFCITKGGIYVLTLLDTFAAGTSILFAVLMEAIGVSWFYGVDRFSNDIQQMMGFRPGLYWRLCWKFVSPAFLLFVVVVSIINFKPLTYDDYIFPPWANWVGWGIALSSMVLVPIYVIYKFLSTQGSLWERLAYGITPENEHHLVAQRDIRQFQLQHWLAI

[25] = Displacement of radioligand from BZT-sensitive L-type calcium channel assessed as 50% receptor inhibition at 10^-5 M; procedure, shortened: as §2

Sequence of Sodium-dependent dopamine transporter (Q01959 whole entry): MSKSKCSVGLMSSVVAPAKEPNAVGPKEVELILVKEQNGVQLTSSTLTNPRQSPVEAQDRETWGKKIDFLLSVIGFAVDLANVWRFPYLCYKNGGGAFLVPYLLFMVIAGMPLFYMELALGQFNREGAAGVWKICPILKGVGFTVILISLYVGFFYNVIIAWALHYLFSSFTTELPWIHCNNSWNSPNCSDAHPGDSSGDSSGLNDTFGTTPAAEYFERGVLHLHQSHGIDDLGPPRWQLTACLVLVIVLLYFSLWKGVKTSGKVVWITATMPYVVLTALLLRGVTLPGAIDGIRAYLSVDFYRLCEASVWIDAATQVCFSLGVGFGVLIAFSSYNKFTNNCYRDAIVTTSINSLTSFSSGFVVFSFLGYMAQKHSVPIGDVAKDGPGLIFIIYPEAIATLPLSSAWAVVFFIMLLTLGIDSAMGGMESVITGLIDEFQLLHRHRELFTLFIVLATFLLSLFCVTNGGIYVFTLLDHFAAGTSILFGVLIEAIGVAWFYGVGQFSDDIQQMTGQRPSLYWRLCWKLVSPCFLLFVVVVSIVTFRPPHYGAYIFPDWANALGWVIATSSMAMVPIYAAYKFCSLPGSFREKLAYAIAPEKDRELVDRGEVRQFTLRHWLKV

Q: Which Ki [1] does the source give for `COc1cc2c(cc1OC)CN(CCCCn1cc(-c3ccc(F)cc3)c3ccccc31)CC2` here?
A: 5 µM

Q: And the inhibition [2]?
A: inactive

Q: And the Ki [3]?
A: 0.544 µM

Q: What about the inhibition [4] of the same molecule?
A: inactive

Q: What about the inhibition [5] of the same molecule?
A: Active

Q: What about the inhibition [6] of the same molecule?
A: inactive

Q: And the inhibition [7]?
A: inactive

Q: And the inhibition [8]?
A: Active

Q: What about the inhibition [9] of the same molecule?
A: Active

Q: What about the inhibition [10] of the same molecule?
A: Active

Q: And the inhibition [11]?
A: inactive

Q: What about the inhibition [12] of the same molecule?
A: Active

Q: What about the inhibition [13] of the same molecule?
A: inactive

Q: And the inhibition [14]?
A: inactive

Q: And the Ki [15]?
A: 0.87 µM

Q: And the inhibition [16]?
A: Active

Q: What about the Ki [17] of the same molecule?
A: 1.27 µM

Q: And the inhibition [18]?
A: Active

Q: What about the inhibition [19] of the same molecule?
A: Active

Q: And the inhibition [20]?
A: Active

Q: And the inhibition [21]?
A: inactive

Q: What about the Ki [22] of the same molecule?
A: 0.295 µM

Q: What about the inhibition [23] of the same molecule?
A: Active

Q: And the Ki [24]?
A: 1.35 µM

Q: And the inhibition [25]?
A: Active

From ChEMBL document CHEMBL1828538, “Synthesis and pharmacological evaluation of indole-based sigma receptor ligands” (Eur J Med Chem, 2011)
